According to ChEMBL document CHEMBL1154384, “New classes of potent and bioavailable human renin inhibitors” (Bioorg Med Chem Lett, 2009):

Legend:
[1] = Oral bioavailability in Wistar rat at 10 mg/kg; type: ADME, organism-based; settings: in vivo
[2] = target: T1, Renin (Homo sapiens, UniProt P00797); assay: Inhibition of human rennin in human plasma assessed as accumulation of angiotensin 1 using human tetradecapeptide by immunoassay; type: cell-free
T1 sequence (P00797 whole entry): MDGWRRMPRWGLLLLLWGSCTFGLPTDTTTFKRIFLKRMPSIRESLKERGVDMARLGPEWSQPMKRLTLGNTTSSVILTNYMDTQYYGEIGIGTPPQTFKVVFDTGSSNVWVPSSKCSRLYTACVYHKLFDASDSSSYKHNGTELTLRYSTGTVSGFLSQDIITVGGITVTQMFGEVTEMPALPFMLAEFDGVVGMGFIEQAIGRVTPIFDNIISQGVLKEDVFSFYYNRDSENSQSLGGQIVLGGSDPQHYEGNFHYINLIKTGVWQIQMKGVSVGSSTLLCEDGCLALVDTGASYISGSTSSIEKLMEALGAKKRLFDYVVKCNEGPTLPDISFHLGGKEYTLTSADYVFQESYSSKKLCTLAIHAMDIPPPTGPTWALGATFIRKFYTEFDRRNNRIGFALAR

[3] = target: T1, Renin; assay: Inhibition of human rennin in buffer assessed as accumulation of angiotensin 1 using human tetradecapeptide by immunoassay
[4] = Dissociation constant, pKa of the compound; type: physicochemical
How it was run: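 pKa of the template's secondary amine, measured experimentally. Compounds poorly soluble in water in their neutral form were measured in solvent mixtures, so their values could only be estimated.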

[5] = target: Cytochrome P450 3A4 (Homo sapiens, UniProt P08684); assay: Inhibition of CYP3A4; type: ADME
Sequence of Cytochrome P450 3A4 (P08684 whole entry): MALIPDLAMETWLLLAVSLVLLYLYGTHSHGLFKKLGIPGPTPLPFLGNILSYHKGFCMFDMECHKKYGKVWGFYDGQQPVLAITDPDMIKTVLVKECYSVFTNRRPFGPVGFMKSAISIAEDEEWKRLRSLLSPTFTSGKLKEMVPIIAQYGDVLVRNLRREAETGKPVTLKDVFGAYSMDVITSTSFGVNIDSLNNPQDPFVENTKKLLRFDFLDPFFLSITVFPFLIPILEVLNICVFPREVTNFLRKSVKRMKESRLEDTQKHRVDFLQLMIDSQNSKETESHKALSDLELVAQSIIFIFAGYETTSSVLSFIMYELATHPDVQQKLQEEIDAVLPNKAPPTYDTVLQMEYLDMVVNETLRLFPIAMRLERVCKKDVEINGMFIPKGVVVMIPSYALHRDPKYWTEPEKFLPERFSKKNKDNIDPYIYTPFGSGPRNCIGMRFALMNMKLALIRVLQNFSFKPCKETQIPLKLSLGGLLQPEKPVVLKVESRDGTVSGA

bioavailability [1] [%]	IC50 [2] [nM]	IC50 [3] [nM]	SMILES	pKa [4]	IC50 [5] [nM]
10	–	–	O=C(C1=C(c2ccc(CCCOc3cc(F)ccc3Br)cc2)CCNC1)N(Cc1ccccc1Cl)C1CC1	–	–
–	54	1.37	COc1cccc(CN(C(=O)C2=C(c3ccc(CCCOc4c(F)ccc(F)c4Cl)cc3)C[C@H]3CNC[C@H]2N3)C2CC2)c1C	3.6	–
10	7400	170	COc1cccc(CN(C(=O)C2=C(c3ccc(CCCOc4c(F)ccc(F)c4Cl)cc3)C(C)(C)CNC2)C2CC2)c1C	–	–
10	–	330	COc1cccc(CN(C(=O)C2=C(c3ccc(CCCOc4c(F)ccc(F)c4Cl)cc3)C(F)(F)CNC2)C2CC2)c1C	–	–
10	53	1.2	O=C(C1=C(c2ccc(CCCOc3c(F)ccc(F)c3Cl)cc2)CCNC1)N(Cc1cccc(Cl)c1Cl)C1CC1	–	1300
10	87	2	COc1cccc(CN(C(=O)C2=C(c3ccc(CCCOc4c(F)ccc(F)c4Cl)cc3)CCNC2)C2CC2)c1C	–	–
10	–	–	Cc1cc(Cl)c(OCCOc2ccc(C3=C(C(=O)N(Cc4cccc(Cl)c4Cl)C4CC4)CNCC3)cc2)c(Cl)c1	–	–
10	–	800	O=C(C1=C(c2ccc(CCCOc3c(F)ccc(F)c3Cl)cc2)C(F)(F)CNC1)N(Cc1cccc(Cl)c1Cl)C1CC1	–	–
10	2000	31	CC1(C)CNCC(C(=O)N(Cc2cccc(Cl)c2Cl)C2CC2)=C1c1ccc(CCCOc2c(F)ccc(F)c2Cl)cc1	–	–
10	7400	210	COc1cccc(CN(C(=O)C2=C(c3ccc(CCCOc4c(F)ccc(F)c4Cl)cc3)C3(CC3)CNC2)C2CC2)c1C	–	–
–	101	0.92	COc1cccc(CN(C(=O)C2=C(c3ccc(CCCOc4c(F)ccc(F)c4Cl)cc3)C[C@H]3CCC[C@H]2N3)C2CC2)c1C	–	–
10	4000	34	O=C(C1=C(c2ccc(CCCOc3c(F)ccc(F)c3Cl)cc2)C2(CC2)CNC1)N(Cc1cccc(Cl)c1Cl)C1CC1	–	–
–	113	1.1	O=C(C1=C(c2ccc(CCCOc3c(F)ccc(F)c3Cl)cc2)C[C@H]2CCC[C@H]1N2)N(Cc1cccc(Cl)c1Cl)C1CC1	–	–
–	55	0.68	O=C(C1=C(c2ccc(CCCOc3c(F)ccc(F)c3Cl)cc2)C[C@H]2COC[C@H]1N2)N(Cc1cccc(Cl)c1Cl)C1CC1	6.5	–

SMILES	bioavailability [1] [%]	IC50 [2] [nM]	IC50 [3] [nM]	pKa [4]	IC50 [5] [nM]
O=C(C1=C(c2ccc(CCCOc3c(F)ccc(F)c3Cl)cc2)C[C@H]2CNC[C@H]1N2)N(Cc1cccc(Cl)c1Cl)C1CC1	–	36	0.4	8.2	–
COc1cccc(CN(C(=O)C2=C(c3ccc(CCCOc4c(F)ccc(F)c4Cl)cc3)C[C@H]3COC[C@H]2N3)C2CC2)c1C	–	42	0.49	6.5	1000
O=C(C1=C(c2ccc(CCCOc3c(F)ccc(F)c3Cl)cc2)C[C@H]2CC[C@H]1N2)N(Cc1cccc(Cl)c1Cl)C1CC1	–	47	0.55	–	1900
COc1cccc(CN(C(=O)C2=C(c3ccc(CCCOc4c(F)ccc(F)c4Cl)cc3)C[C@H]3C[S+]([O-])C[C@H]2N3)C2CC2)c1C (some centres undefined)	–	–	64	–	–
O=C(C1=C(c2ccc(CCCOc3c(F)ccc(F)c3Cl)cc2)C[C@H]2CS(=O)(=O)C[C@H]1N2)N(Cc1cccc(Cl)c1Cl)C1CC1	–	–	6.4	–	–
COc1cccc(CN(C(=O)C2=C(c3ccc(CCCOc4c(F)ccc(F)c4Cl)cc3)C[C@H]3CC[C@H]2N3)C2CC2)c1C	–	43	0.74	–	–
